Results pooled from the literature.
Compare with care: the assays were run in different laboratories.
Cell line: PC-3
Effect on: cell growth or viability

| SMILES | test | setting | measurement | value |
| --- | --- | --- | --- | --- |
| Cc1ccc(-c2cc(-c3ccc(N(C)C)cc3)c3c(=O)[nH]c(=O)[nH]c3n2)cc1 | MTT | 48 h | IC50 | 17.4 µM |
| CCOc1ccc2c(C)c(CC)c(=O)oc2c1C | MTT | 500 µg/mL | viability | 7.6% |
| COc1cc2ncnc(N(C)c3ccc4c(c3)/C(=C/c3ccccc3)C(=O)N4C)c2cc1OC (mixture of isomers) | MTT | – | IC50 | 39.2 µM |
| COc1ccc(-c2cc(-c3cccc(Br)c3)c3c(=O)n(C)c(=O)n(C)c3n2)cc1 | MTT | 48 h | IC50 | 18.4 µM |
| Cc1c(Cc2ccccc2)c(=O)oc2c(C)c(OCC(=O)NN=Cc3ccc([N+](=O)[O-])cc3)ccc12 | MTT | 31.25 µg/mL | viability | 31.3% |
| C=CC(=O)c1cccnc1Nc1cc(C(F)(F)F)ccc1OCc1ccccc1 | SRB | 48 h | GI50 | 19 µM |
| COc1ccc(-c2cc(-c3ccccc3Cl)c3c(=O)[nH]c(=O)[nH]c3n2)cc1 | MTT | 48 h | IC50 | 28.4 µM |
| O=C(O)c1ccccc1Nc1cccc(C(F)(F)F)c1 | SRB | 48 h | GI50 | > 30 µM |
| Cc1nc(Nc2ccc3c(c2)/C(=C/c2ccccc2C)C(=O)N3C)c2ccccc2n1 | MTT | – | IC50 | 15.9 µM |
| COc1ccc(-c2cc(-c3c(OC)cccc3OC)c3c(=O)n(C)c(=O)n(C)c3n2)cc1 | MTT | 48 h | IC50 | 18.6 µM |
| C=CCOc1ccc2c(C)c(CC)c(=O)oc2c1C | MTT | 125 µg/mL | viability | 95.8% |
| Cc1nc(Nc2ccc3c(c2)/C(=C/c2ccccc2)C(=O)N3C)c2ccccc2n1 | MTT | – | IC50 | 18.7 µM |
| COc1ccc(-c2cc(-c3c(OC)cccc3OC)c3c(=O)[nH]c(=O)[nH]c3n2)cc1 | MTT | 48 h | IC50 | 41.5 µM |
| CCCOc1nc(-c2cccc(O)c2)cc(-c2cc3cc(OC)ccc3nc2N2CCOCC2)c1C#N | MTT | 72 h | IC50 | 0.0639 µM |
| COc1ccc(-c2cc(-c3ccc(N(C)C)cc3)c3c(=O)n(C)c(=O)n(C)c3n2)cc1 | MTT | 48 h | IC50 | 5.18 µM |
| Cc1c(Cc2ccccc2)c(=O)oc2c(C)c(OCC(=O)NN=Cc3ccccc3)ccc12 | MTT | 62.5 µg/mL | viability | 26.3% |
| Cc1nc(Nc2ccc3c(c2)/C(=C/c2ccccc2Cl)C(=O)N3)c2ccccc2n1 | MTT | – | IC50 | 2.45 µM |
| CCc1c(C)c2ccc(OCC(=O)NN=Cc3ccc([N+](=O)[O-])cc3)cc2oc1=O | MTT | 31.25 µg/mL | viability | 22.2% |
| O=C(O)c1cccnc1Nc1cccc(C(F)(F)F)c1 | SRB | 48 h | GI50 | > 30 µM |
| Cc1c(Cc2ccccc2)c(=O)oc2c(C)c(OCC(=O)NN=Cc3ccc(Cl)cc3)ccc12 | MTT | 1000 µg/mL | viability | 2.23% |
| COc1cc2ncnc(Nc3ccc4c(c3)/C(=C/c3ccccc3)C(=O)N4)c2cc1OC | MTT | – | IC50 | 4.17 µM |
| CCc1c(C)c2ccc(OCc3nnc(S)n3N)c(C)c2oc1=O | MTT | 31.25 µg/mL | viability | 58.5% |
| Cc1nc2ccc(CN(C)c3ccc(C(=O)N[C@@H](CCC(=O)O)C(=O)O)s3)cc2c(=O)[nH]1 | MTT | 48 h | IC50 | 3.09 µM |
| CCc1c(C)c2ccc(OCC(=O)NNC(=S)Nc3ccccc3)c(C)c2oc1=O | MTT | 1000 µg/mL | viability | 2.47% |
| Cc1nc(Nc2ccc3c(c2)/C(=C/c2ccccc2)C(=O)N3Cc2ccccc2)c2ccccc2n1 | MTT | – | IC50 | > 50 µM |
